According to ChEMBL document CHEMBL3407394, “Synthesis and in vitro anticancer activity evaluation of novel bioreversible phosphate inositol derivatives” (Eur J Med Chem, 2015):

What was measured:
A549 = assay: Cytotoxicity against human A549 cells assessed as growth inhibition at 10 ug/ml after 72 hrs by MTT assay; format: functional; details: A549, 72 h, read-out: GI
Summary of the method: (§1)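 Single-concentration screen in A549, HeLa or MDA-MB-231 cells cultured in DMEM, 10% FBS, 1% penicillin/streptomycin. About 1000 cells/well were preincubated 12 h, and compound diluted in DMEM to the final well concentration (0.5% DMSO) for 72 h at 37 °C, 5% CO2. Readout was MTT 4 h, DMSO-solubilized formazan, OD570, with inhibition relative to DMSO vehicle. Cisplatin in 1% NaCl (pH 7) served as positive control.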

HeLa = assay: Cytotoxicity against human HeLa cells assessed as growth inhibition at 10 ug/ml after 72 hrs by MTT assay; format: functional; details: read-out: GI; summary of the method: as §1
MDA-MB-231 = assay: Cytotoxicity against human MDA-MB-231 cells assessed as growth inhibition at 10 ug/ml after 72 hrs by MTT assay; format: functional; details: MDA-MB-231, 72 h, read-out: GI; summary of the method: as §1
[1] = Cytotoxicity against human MCF10A cells assessed as growth inhibition at 10 ug/ml after 72 hrs by MTT assay; format: cell-based, MCF-10A; details: read-out: GI
Summary of the method: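 MCF10A cells in DMEM/F12 plus 5% horse serum, about 1000 per well, were incubated 12 h, then treated at one final well concentration diluted in DMEM (0.5% DMSO) for 72 h, 37 °C, 5% CO2. Viability was by MTT: 4 h in fresh medium, formazan dissolved in DMSO, absorbance at 570 nm, normalized to vehicle controls. Cisplatin in 1% NaCl, pH 7, was the positive control.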

Compound	inhibition of growth at 10 µg/mL (A549) [%]	inhibition of growth at 10 µg/mL (HeLa) [%]	inhibition of growth at 10 µg/mL (MDA-MB-231) [%]	inhibition at 72 h, 10 ug/ml [1] [%]
CC(=O)Oc1ccc(COP(=O)(OCc2ccc(OC(C)=O)cc2)O[C@@H]2[C@@H](OCc3ccccc3)[C@H](OCc3ccccc3)[C@@H](OCc3ccccc3)[C@H](OCc3ccccc3)[C@@H]2OP(=O)(OCc2ccc(OC(C)=O)cc2)OCc2ccc(OC(C)=O)cc2)cc1	14.9	15.8	-17.2	42.3
C#CCO[C@@H]1[C@@H](OCc2ccccc2)[C@H](OP(=O)(OCc2ccc(OC(C)=O)cc2)OCc2ccc(OC(C)=O)cc2)[C@H](OCc2ccccc2)[C@H](OP(=O)(OCc2ccc(OC(C)=O)cc2)OCc2ccc(OC(C)=O)cc2)[C@H]1OCc1ccccc1	9.9	100	8.7	38.6
CC(=O)Oc1ccc(COP(=O)(OCc2ccc(OC(C)=O)cc2)O[C@H]2[C@H](OCc3ccccc3)[C@@H](OP(=O)(OCc3ccc(OC(C)=O)cc3)OCc3ccc(OC(C)=O)cc3)[C@H](OCc3ccccc3)[C@@H](OP(=O)(OCc3ccc(OC(C)=O)cc3)OCc3ccc(OC(C)=O)cc3)[C@H]2OCc2ccccc2)cc1	12.8	69.3	-22.3	34.9
CC(=O)Oc1ccc(COP(=O)(OCc2ccc(OC(C)=O)cc2)O[C@H]2[C@H](OCc3ccccc3)[C@@H](OCc3ccccc3)[C@@H](OP(=O)(OCc3ccc(OC(C)=O)cc3)OCc3ccc(OC(C)=O)cc3)[C@@H](OP(=O)(OCc3ccc(OC(C)=O)cc3)OCc3ccc(OC(C)=O)cc3)[C@@H]2OCc2ccccc2)cc1	-1.2	-6.2	-2.1	15.6
CC(=O)Oc1ccc(COP(=O)(OCc2ccc(OC(C)=O)cc2)O[C@@H]2[C@@H](OCc3ccccc3)[C@@H](OCc3ccccc3)[C@@H](OP(=O)(OCc3ccc(OC(C)=O)cc3)OCc3ccc(OC(C)=O)cc3)[C@H](OP(=O)(OCc3ccc(OC(C)=O)cc3)OCc3ccc(OC(C)=O)cc3)[C@H]2OCc2ccccc2)cc1	7.8	80	21.3	9.2
CC(=O)Oc1ccc(COP(=O)(OCc2ccc(OC(C)=O)cc2)O[C@@H]2[C@H](OCc3ccccc3)[C@H](OCc3ccccc3)[C@@H](OP(=O)(OCc3ccc(OC(C)=O)cc3)OCc3ccc(OC(C)=O)cc3)[C@H](OP(=O)(OCc3ccc(OC(C)=O)cc3)OCc3ccc(OC(C)=O)cc3)[C@H]2OCc2ccccc2)cc1	6.4	84.5	11	37.4
CC(=O)Oc1ccc(COP(=O)(OCc2ccc(OC(C)=O)cc2)O[C@H]2[C@H](OP(=O)(OCc3ccc(OC(C)=O)cc3)OCc3ccc(OC(C)=O)cc3)[C@@H](OCc3ccccc3)[C@H](OCc3ccccc3)[C@H](OCc3ccccc3)[C@@H]2OP(=O)(OCc2ccc(OC(C)=O)cc2)OCc2ccc(OC(C)=O)cc2)cc1	4.7	49.5	19.2	45.1
CC(=O)Oc1ccc(COP(=O)(OCc2ccc(OC(C)=O)cc2)O[C@@H]2[C@@H](OCc3ccccc3)[C@H](OCc3ccccc3)[C@@H](OP(=O)(OCc3ccc(OC(C)=O)cc3)OCc3ccc(OC(C)=O)cc3)[C@@H](OP(=O)(OCc3ccc(OC(C)=O)cc3)OCc3ccc(OC(C)=O)cc3)[C@H]2OCc2ccccc2)cc1	9.1	-1.2	-11	5.1
